Assay outcomes as filed in PubChem.
Shown are actives, neighbours in structure and some others; about 5.2% of the full set was active somewhere.
EBNA-1 inh: blocks EBNA-1 binding to DNA; EBNA-1 DNA binding, fluorescence polarization; inhibition, % at 14.8 µM; hit rate 0.34% among 300,000; in the data active = inhibition above about 28%
ZTA counter: counter-screen for EBNA-1 inhibitors: inhibitors of Epstein-Barr virus ZTA | P03206 | hit rate 0.15% among 320,000 | ZTA-DNA binding, fluorescence polarization | inhibition, % at 11 µM | AID 2234; in the data active = inhibition above about 33%
Target sequence (P03206 whole entry, looked up): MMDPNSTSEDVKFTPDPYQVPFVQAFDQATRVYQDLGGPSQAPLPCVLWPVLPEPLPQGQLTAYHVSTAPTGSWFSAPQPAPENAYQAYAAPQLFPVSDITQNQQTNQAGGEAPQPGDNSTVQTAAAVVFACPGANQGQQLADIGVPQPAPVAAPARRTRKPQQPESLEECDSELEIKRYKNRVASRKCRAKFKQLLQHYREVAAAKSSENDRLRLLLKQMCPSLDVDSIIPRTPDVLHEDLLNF
ALR inh: human ALR oxidase inhibition via reduced H2O2; P55789; purified ALR, DTT oxidation, H2O2 HRP-luminol luminescence; inhibition, % (test concentration not listed); hit rate 3.8% among 290,000; AID 485317;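 active = mean replicate inhibition above about 79%, with every replicate also reaching it, limit read from the data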
Target sequence (P55789 whole entry, looked up): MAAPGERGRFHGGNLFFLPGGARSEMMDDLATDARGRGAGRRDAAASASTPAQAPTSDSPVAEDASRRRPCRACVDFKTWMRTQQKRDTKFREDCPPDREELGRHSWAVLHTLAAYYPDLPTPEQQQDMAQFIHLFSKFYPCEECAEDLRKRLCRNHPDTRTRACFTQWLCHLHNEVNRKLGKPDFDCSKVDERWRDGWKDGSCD
NS3 helicase inh: blocks Hepatitis C virus NS3 helicase unwinding. NS3 helicase DNA unwinding, Cy5 molecular beacon fluorescence. inhibition, % at 10.9 µM. hit rate 0.56% among 290,000;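 active = inhibition above the mean of all tested compounds plus 3 SD, set per campaign, cut at about 35% in these data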;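 also: 0% = DMSO wells and 100% = thioflavine S control wells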
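Assay system: hepatitis C virus NS3 helicase domain fragment enzyme. Also added: annealed dual-labelled DNA beacon duplex, ATP-started. Timing: 1 h reaction at 25 °C, ATP-initiated. Technique: Cy5 fluorescence at 0 and 60 min, beacon hairpin quenching. Evaluation: % inhibition of unwinding. Replication: one well per compound.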
PfM18AAP inh-1: blocks P. falciparum M18 aspartyl aminopeptidase; hit rate 1.2% among 290,000; recombinant PfM18AAP, H-Glu-NHMec fluorogenic cleavage; inhibition, % at 7.35 µM;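 active = inhibition above the campaign mean inhibition over all tested compounds plus 3 SD, cut at about 28% in these data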;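 also: 0% = plate median of test compound wells and 100% = 2 mM ZnCl2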
core dimer inh: blocks dimerization of HCV core protein. TR-FRET GST/Flag-core106 dimerization, 1536-well. hit rate 0.33% among 300,000. inhibition, % at 5 µM. AID 1899;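 active = inhibition above the mean of all tested compounds plus 3 SD, set per screening campaign, cut at about 45% in these data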
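Material: Tagged HCV core106 pair (GST and Flag) | Amount: GST-core106 13.5 nM, Flag-core106 17 nM | Medium: KF-containing HEPES buffer, pH 7.45, DTT, CHAPS, BSA | Reagent: Eu donor and XL665 acceptor anti-tag antibodies | Schedule: 4 h at 22.5 °C | Technique: Time-resolved FRET, ex 340 nm, em 617 and 671 nm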
PfM18AAP inh-2: confirmation of Plasmodium falciparum M18 aspartyl aminopeptidase inhibitors; shares compounds with PfM18AAP inh-1; AID 2170; recombinant PfM18AAP, H-Glu-NHMec fluorogenic cleavage; inhibition, % at 7.35 µM; hit rate 28% among 2,400;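 active = mean inhibition over replicate wells above the hit cutoff set for the earlier primary screen, cut at about 29% in these data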;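 also: 0% = median of test compound wells and 100% = 2 mM ZnCl2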
CTSL1 counter: Cathepsin L (human) inhibition, confirmation; shares compounds with PfM18AAP inh-1; 2,400 tested, under 10 active; inhibition, % at 5.96 µM; purified cathepsin L1, Z-Leu-Arg-MCA fluorescence;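 active = average inhibition across replicates above the hit cutoff set in the earlier primary screen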;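 also: 0% = median of test compound wells and 100% = Z-Phe-Ala-diazomethylketone 1 µM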
Target sequence (P07711 whole entry, looked up): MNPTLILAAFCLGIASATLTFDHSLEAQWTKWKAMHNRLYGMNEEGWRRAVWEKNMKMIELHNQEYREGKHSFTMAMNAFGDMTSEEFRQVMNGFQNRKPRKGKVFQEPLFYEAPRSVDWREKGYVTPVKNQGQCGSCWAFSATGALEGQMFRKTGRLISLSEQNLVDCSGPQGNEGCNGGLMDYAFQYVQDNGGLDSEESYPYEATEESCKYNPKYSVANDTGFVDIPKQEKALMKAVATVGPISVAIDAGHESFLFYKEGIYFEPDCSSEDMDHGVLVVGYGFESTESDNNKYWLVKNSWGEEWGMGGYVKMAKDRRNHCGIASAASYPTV
The depositor's hits bear a star; . = no result given.

SMILES | EBNA-1 inh | ZTA counter | ALR inh | NS3 helicase inh | PfM18AAP inh-1 | core dimer inh | PfM18AAP inh-2 | CTSL1 counter
Cc1nc(N/N=C/c2ccc(O)cc2O)cc(N2CCOCC2)n1 | 0.5 | -2.6 | 94.7* | 1.4 | 49.0* | -9.6 | 33.5* | 0.7
COc1ccc(N2CCN(CC(O)COc3cc(C)cc(C)c3)CC2)cc1 (centres undefined) | -16.6 | -17.1 | 69.0 | -50.8 | 8.8 | 8.8 | . | .
O=C(COC(=O)c1cc2ccccc2o1)NCc1ccco1 | . | -0.5 | . | . | . | . | . | .
CC1=CC(C)(C)N(C(=O)CSc2ncn[nH]2)c2ccc(C)cc21 | 6.7 | -2.4 | . | 1.7 | 56.4* | 1.9 | -30.8 | 3.6
CCCCN(C)C(=O)C1CCCN(S(=O)(=O)c2ccc3c(c2)CC(C)N3C(=O)C2CC2)C1 (centres undefined) | -9.5 | -9.1 | -4.4 | -2.2 | 2.2 | -3.4 | . | .
O=C1/C(=C\c2cccc(O)c2O)SC(=S)N1Cc1ccccc1 | -2.5 | 18.9 | . | 12.8 | 57.8* | -2.2 | 20.1 | -2.6
O=C(N/N=C1\C(=O)c2cccc3cccc1c23)c1ccc(O)cc1 | -1.3 | -6.2 | -3.3 | 10.5 | -5.5 | -7.3 | . | .
COc1ccc(CCC(=O)N(C)CC(=O)Nc2cc(C)ccc2C)cc1 | -16.1 | -12.3 | -14.1 | 1.8 | -3.4 | 3.5 | . | .
C/C(=N\NC(=O)c1ccco1)c1cc(Cl)sc1Cl | 0.5 | -7.5 | -0.2 | 4.1 | 2.1 | 4.1 | . | .
Cc1ccc(CNc2ccc3c(c2)ncn3C(C)(C)C)cc1 | 1.5 | 3.2 | 89.0* | -5.3 | 33.1* | -1.3 | 2.5 | 0.9
Cc1nc2ncccn2c1-c1csc(Nc2ccc(O)cc2)n1 | . | . | . | -2.6 | 41.2* | . | 43.2* | -1.6
CCOC(=O)c1c(C2COc3ccccc3O2)csc1N (centres undefined) | -7.5 | -18.9 | 25.8 | -5.8 | 59.7* | -4.8 | -56.6 | 0.2
COc1ccc(/C=N/Nc2nnc(C)n2N)cc1OC(C)=O | 1.6 | -1.8 | -30.3 | -3.0 | 33.9* | -7.3 | -39.2 | 1.2
Cc1cccc(CS(=O)(=O)c2ncc(Cl)c(C(=O)NCc3ccccc3)n2)c1 | 2.1 | 2.3 | -1.4 | -7.2 | -41.9 | 9.8 | . | .
Cc1nc(-c2cccc(S(=O)(=O)N3CC(C)CC(C)C3)c2)cs1 (centres undefined) | -5.1 | 6.7 | -1.4 | -6.9 | -7.2 | 9.5 | . | .
Cc1[nH]c(=S)c(C#N)c(C)c1CCC#N | -7.3 | 2.6 | -8.3 | 4.2 | 38.0* | 4.0 | 37.2* | 0.5
COc1ccc(C2C(C(C)=O)=C(O)C(=O)N2c2nc3ccccc3s2)cc1OC (centres undefined) | -3.5 | -10.8 | 12.7 | 0.2 | 33.8* | 5.3 | -26.1 | 2.1
COc1ccc(NC(=O)Nc2c[nH]c(=O)[nH]c2=O)cc1 | -10.6 | -3.3 | -7.7 | 30.2 | -3.5 | 1.8 | . | .
Cc1ccc(-c2csc(NS(=O)(=O)c3cccc(F)c3)n2)o1 | . | . | 52.0 | . | . | . | . | .
Cc1ncc(CO)c(/C=N/NC(=O)c2ccccc2Br)c1O | -0.2 | 10.0 | -0.9 | -4.2 | 34.8* | -13.5 | -14.1 | 3.7
COc1ccc(NC(=O)NNC(=O)c2ccc3ccccc3c2O)c(OC)c1 | 1.4 | 6.0 | 25.9 | -2.5 | 35.6* | -14.8 | 5.3 | 1.1
COc1ccccc1NS(=O)(=O)c1cc(NC(=O)C2CC2)ccc1N1CCOCC1 | 4.6 | 8.8 | -7.1 | 3.0 | 42.0* | 2.1 | -26.9 | 0.7
CC(Sc1ccc(S(=O)(=O)N2CCOCC2)cc1[N+](=O)[O-])C(=O)O (centres undefined) | 5.1 | -2.5 | -28.0 | 28.9 | 33.0* | 8.4 | -34.3 | -7.0
CN(C)c1ccc(C(=S)NC2CCCCC2)cc1 | -8.8 | 14.8 | 5.6 | -3.4 | 33.5* | 0.7 | 4.8 | 1.7
S=c1[nH]nc(COc2ccc3ccccc3c2)o1 | 6.8 | 15.5 | 30.0 | 5.4 | 14.4 | -0.8 | . | .
SMILES | EBNA-1 inh | ZTA counter | ALR inh | NS3 helicase inh | PfM18AAP inh-1 | core dimer inh | PfM18AAP inh-2 | CTSL1 counter
Cc1sc2nc(CSc3ncn[nH]3)[nH]c(=O)c2c1C | 0.6 | -12.9 | 3.8 | 1.5 | 72.1* | 1.8 | 70.8* | -2.9
Cc1cccnc1Nc1nc(-c2ccc(O)cc2O)cs1 | -8.7 | 4.8 | 76.6* | 10.1 | 32.5* | -17.6 | 5.2 | 4.0
Cc1c(C)n(CCc2ccccc2)c2ncnc(NN)c12 | -14.4 | 4.2 | . | -1.2 | 44.3* | -1.8 | 4.1 | 2.5
COc1ccc(/C=N\NC(=O)c2ccc(F)cc2)cc1COc1ccccc1C(N)=O | 5.9 | -8.0 | 72.7 | -3.4 | 1.3 | 7.0 | . | .
Cc1ccc(-n2ncc3c2CC(C)(C)CC3NC(=O)CCc2ccncc2)cc1 (centres undefined) | -10.8 | 1.1 | -15.9 | -2.0 | -4.5 | -5.8 | . | .
COc1cc(NC(=O)Nn2cnnc2)cc(OC)c1OC | -0.6 | -1.8 | . | 2.3 | 69.3* | -7.3 | 53.6* | -2.1
O=S1(=O)N=C(Nc2nncs2)c2ccccc21 | -9.2 | -11.0 | -2.0 | -7.6 | 41.3* | -0.9 | 51.5* | 0.2
CC(N)C(=O)NC(C(=O)N1CCCC1C(=O)NC(c1ccccc1)c1ccccc1)C(C)C (centres undefined) | . | -11.0 | -8.3 | . | . | . | . | .
O=C(O)Cc1c[nH]c2cccc(O)c12 | -4.7 | 17.7 | 16.5 | 31.9 | 44.1* | -36.0 | 0.1 | -5.6
Nc1nc(O)c(N=Nc2ccc(S(N)(=O)=O)cc2)c(=O)[nH]1 | . | . | -6.5 | 3.9 | 6.1 | . | . | .
COc1ccc(N2CCN(C(=O)Cc3ccc(Cl)cc3)CC2)cc1 | 17.6 | -4.7 | 71.0 | 6.3 | 0.7 | 1.2 | . | .
CCCCCCOc1ccc(C(=O)n2cnc(N)n2)cc1 | -10.5 | -11.9 | -37.3 | 4.8 | 44.0* | -1.6 | 40.8* | -1.3
O=C(CSc1ncn[nH]1)c1cccc([N+](=O)[O-])c1 | 0.1 | -21.2 | . | 10.2 | 43.3* | -9.3 | 38.0* | -2.3
CC(C)NC[C@@H](O)c1ccc(O)c(O)c1 | 2.8 | -10.9 | 15.5 | 1.2 | 60.9* | 0.3 | 55.7* | -2.5
Cc1nnc(N2CCN(c3ccccc3)CC2)c2nn(-c3ccccc3F)c(C)c12 | . | . | . | -9.6 | -9.8 | . | . | .
Cc1cc(NC(=O)C(C)SCC(=O)N(C)Cc2ccccc2F)no1 (centres undefined) | . | 5.0 | 1.2 | . | . | . | . | .
Cc1[nH]n(-c2ccccc2)c(=O)c1Sc1ccc(Cl)cc1 | 17.4 | 6.2 | 21.8 | 20.0 | 13.0 | 6.7 | . | .
COc1cccc(OC)c1C(=O)NC(=O)Nc1c(F)cc(F)cc1F | 10.4 | -1.7 | -2.7 | 0.7 | -0.9 | 6.1 | . | .
COc1ccc(C2(C)NC(=O)N(CC(=O)Nc3ccc(Br)cc3F)C2=O)cc1OC (centres undefined) | 2.7 | 9.2 | -2.4 | -4.3 | -0.9 | -4.3 | . | .
Cc1ccccc1NC(=O)C(C)Sc1nnc(-c2ccncc2)n1CC1CCCO1 (centres undefined) | 5.5 | -3.9 | 0.8 | -0.5 | 0.5 | 2.5 | . | .
